Source: PubChem BioAssay (several laboratories)
Apaf1 inhib = inhibitors of human Apaf-1 apoptosome; reconstituted apoptosome caspase-3 activity, DEVD-Rh110 fluorescence; inhibition, % at 20 µM; actives 0.71% (n = 330,000); AID 489030; active = inhibition of at least 40% at 20 µM
Target sequence (O14727 whole entry, looked up): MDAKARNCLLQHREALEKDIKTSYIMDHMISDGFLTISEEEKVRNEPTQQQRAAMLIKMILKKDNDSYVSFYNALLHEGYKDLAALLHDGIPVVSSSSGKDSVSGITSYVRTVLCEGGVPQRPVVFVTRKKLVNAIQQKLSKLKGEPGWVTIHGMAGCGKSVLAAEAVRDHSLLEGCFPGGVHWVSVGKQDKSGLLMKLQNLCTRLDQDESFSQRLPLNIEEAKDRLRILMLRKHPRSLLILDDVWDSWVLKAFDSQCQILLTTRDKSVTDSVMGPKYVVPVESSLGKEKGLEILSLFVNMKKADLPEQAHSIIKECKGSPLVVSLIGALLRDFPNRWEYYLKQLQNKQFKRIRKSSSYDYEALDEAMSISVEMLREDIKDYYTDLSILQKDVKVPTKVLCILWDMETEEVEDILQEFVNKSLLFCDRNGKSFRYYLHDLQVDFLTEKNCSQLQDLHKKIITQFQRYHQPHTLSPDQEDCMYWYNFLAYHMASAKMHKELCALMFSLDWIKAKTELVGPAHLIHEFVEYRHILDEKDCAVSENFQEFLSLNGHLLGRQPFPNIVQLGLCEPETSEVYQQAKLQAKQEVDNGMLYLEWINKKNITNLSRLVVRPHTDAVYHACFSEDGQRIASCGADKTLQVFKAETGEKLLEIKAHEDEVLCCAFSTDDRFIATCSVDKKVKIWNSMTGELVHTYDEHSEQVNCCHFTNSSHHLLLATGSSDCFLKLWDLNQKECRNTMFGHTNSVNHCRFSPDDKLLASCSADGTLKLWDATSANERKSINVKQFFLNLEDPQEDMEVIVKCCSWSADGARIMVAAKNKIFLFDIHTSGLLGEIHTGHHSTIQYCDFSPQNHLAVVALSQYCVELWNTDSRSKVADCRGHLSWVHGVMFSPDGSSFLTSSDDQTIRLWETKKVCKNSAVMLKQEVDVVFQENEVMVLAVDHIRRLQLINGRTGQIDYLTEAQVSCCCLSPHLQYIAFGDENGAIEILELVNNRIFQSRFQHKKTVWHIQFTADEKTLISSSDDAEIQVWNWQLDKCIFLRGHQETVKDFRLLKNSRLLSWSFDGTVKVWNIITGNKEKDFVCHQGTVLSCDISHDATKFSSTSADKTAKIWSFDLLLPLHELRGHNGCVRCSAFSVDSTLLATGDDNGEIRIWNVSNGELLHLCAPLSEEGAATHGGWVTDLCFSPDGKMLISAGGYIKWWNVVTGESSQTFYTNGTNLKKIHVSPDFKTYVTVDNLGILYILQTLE
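Assay system: Apoptosome proteins | Medium: pH 7.5 Hepes buffer with CHAPS, BSA, DTT | Also added: Cytochrome c and DEVD-Rh110 substrate | Times: 30 min plus 50 min, RT | Detection: Rhodamine 110 fluorescence at Ex 480/Em 540 nm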
TDP2 inh = TDP2 (human) inhibition, absorbance primary screen; O95551; recombinant TDP2, T5PNP hydrolysis, p-nitrophenol absorbance 415 nm; inhibition, % at 12.8 µM; actives 0.34% (n = 370,000); AID 720702;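 active = inhibition above the mean of all tested compounds plus 3 SD, set per campaign, cut at about 25% in these data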
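Evaluation: % inhibition relative to enzyme-containing and enzyme-free wells. Material: recombinant human TDP2. Benchmarks: enzyme-free and DMSO wells. Timing: enzyme reaction with compound for 2 h at 37 °C. Compound dosing: 12.8 µM only. Measured by: p-Nitrophenol epi absorbance. Reagent: T5PNP substrate at 5 mM, a TopII-DNA adduct mimic. Replication: single well per compound.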
PP5 inh = blocks human protein phosphatase 5 activity; P53041; purified PP5c, OMFP substrate fluorescence; inhibition, % at 6.7 µM; actives 0.18% (n = 320,000); AID 1987;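 active = inhibition above the campaign's mean inhibition across all tested compounds plus 3 SD, cut at about 9.5% in these data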
PP1 counter = counter-screen for PP5 inhibitors: inhibitors of human PP1-alpha; purified PP1alpha, OMFP fluorescence; inhibition, % at 6.7 µM; P62136; actives 0.9% (n = 320,000);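 active = inhibition above the mean inhibition of all tested compounds plus 3 SD, computed separately for each screening campaign, cut at about 15% in these data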
GSTO1 inh = GSTO1 inhibition, counter-screen for RBBP9 inhibitors; P78417; recombinant GSTO1, activity-based probe fluorescence polarization; inhibition, % at 5.96 µM; actives 1.1% (n = 300,000);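 active = inhibition above the campaign mean inhibition plus 3 SD, cut at about 35% in these data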
PP1 confirm = human PP1 phosphatase inhibition, confirmation; shares compounds with PP1 counter; purified PP1alpha, OMFP substrate fluorescence; inhibition, % at 6.7 µM; actives 52% (n = 1,900); AID 2358;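 active = mean PP1 inhibition above a set limit taken from the earlier primary screen, cut at about 15% in these data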
PP5 inh counter = PP5 phosphatase inhibition, counter-screen for PP1 inhibitors. shares compounds with PP1 counter. purified PP5c, OMFP fluorescence. inhibition, % at 6.7 µM. actives 4% (n = 1,900). AID 2360;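 active = mean PP5 inhibition over triplicate wells above about 9.5% taken from the earlier PP1 screen, limit read from the data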
Hits are given with their value; 0 = inactive; - = no result shown. This is a sample that favours compounds with a hit; in the whole collection about 2.1% have one here.

SMILES	Apaf1 inhib	TDP2 inh	PP5 inh	PP1 counter	GSTO1 inh	PP1 confirm	PP5 inh counter
CC(=O)Oc1cc(C)c(Cl)c2c(OC(C)=O)cc(C(C)=O)c(O)c12	-	0	-	-	-	-	-
CC(C)(C)c1cc(Br)ccc1OCC(=O)Nc1ncn[nH]1	0	0	0	23.4	0	19.6	0
COC(=O)c1ccc(NC(=O)c2ccc(NC(=O)c3ccco3)cc2)cc1	44	0	0	30	0	26	0
Cc1ccc(-n2nc(C(=O)O)cc2-c2ccc(Cl)cc2)cc1	0	0	0	47	0	47	0
O=C(O)C1C2CCC(O2)C1C(=O)NCc1ccncc1 (centres undefined)	0	0	36.7	19.7	0	15.4	25.9
CCCCN(C)C(=O)c1nc2ccccn2c1CN1CCN(c2cnccn2)CC1	0	0	0	19	0	0	0
O=C(c1cccc(Cl)c1)N1CCC(=O)N(C(COCc2cccc(Cl)c2)Cc2ccccc2)CC1 (centres undefined)	0	0	0	0	0	-	-
Cc1ccccc1-n1c(=O)[nH]c(=O)c2c(N)c(C(=O)c3ccc(Cl)cc3)sc21	0	0	0	0	0	-	-
COc1ccc2c(c1)CCC/C2=N\Nc1nc(C(=O)NN)cs1	0	0	0	22	0	0	0
Cc1nn(-c2ccccc2)c(C)c1/C=N/NC(=O)c1[nH][nH]c(=O)c1C	-	0	-	-	-	-	-
O=C1c2ccccc2C(c2nnnn2Cc2ccccc2)N1CCCN1CCOCC1 (centres undefined)	-	0	-	-	-	-	-
Cc1cc(Cl)c(S(=O)(=O)N2CCN(c3ccc(F)cc3)CC2)cc1OCC(=O)NC1CCCCC1	0	0	0	18.2	0	0	0
Cc1cc(C)c(C)c(OCCOCCNCc2ccccc2)c1	0	0	0	0	0	-	-
Cc1cccc(-c2cc3nc(-c4ccccc4)cc(=O)n3[nH]2)c1	0	0	0	23	0	21	0
CCOC(=O)Cc1csc(NC(=O)c2sc3nc4ccc(CC)cc4cc3c2N)n1	0	0	0	30	0	25	0
O=C(NCCO)C(=O)Nc1cc2c3c(c1)CC(=O)N3CCC2	0	0	0	0	0	-	-
O=[N+]([O-])c1c(Nc2ccccc2O)cc(Cl)c2nonc12	0	0	-	-	-	-	-
C=CCOc1cccc(C2C(C(=O)c3ccc(C)o3)=C(O)C(=O)N2Cc2ccncc2)c1 (centres undefined)	0	0	0	0	0	-	-
C[C@H](O)[C@@H]1C(=O)N2CCc3c([nH]c4c(-c5ccc6c(c5)OCO6)cccc34)[C@@H]2C[C@@H]1N(C)C(=O)NC1CCCCC1	-	0	-	-	-	-	-
Cc1ccc(Nc2cc(C)nn2-c2nc(C)cc(=O)[nH]2)cc1	0	-	0	26	0	20	0
CC(=NC1CC1)c1c(-c2ccccc2)[nH]n(-c2nc3ccccc3s2)c1=O	0	0	0	0	0	-	-
Cc1ccc(-c2cc(C(=O)Nc3ccc(S(=O)(=O)N4CC(C)OC(C)C4)cc3)[nH]n2)c(O)c1 (centres undefined)	0	0	0	18.9	0	16.1	0
CCOC(=O)Cc1csc(NC(=O)c2sc3nc4cc(C)ccc4cc3c2N)n1	0	0	0	28	0	33	0
COc1ccc(OC)c(/C(C)=N/Nc2ccc(C(=O)O)cc2)c1	0	0	0	0	0	-	-
COc1ccc(N=Nc2ccc(O)c3ncccc23)cc1	0	0	0	27	0	26	0
SMILES	Apaf1 inhib	TDP2 inh	PP5 inh	PP1 counter	GSTO1 inh	PP1 confirm	PP5 inh counter
N#C/C(=C/c1ccc(-c2ccc(S(N)(=O)=O)cc2)o1)c1nc2ccccc2s1	0	0	0	19.6	0	21.9	0
CCc1ccc(NC(=O)C2C3CCC(O3)C2C(=O)O)cc1 (centres undefined)	0	0	79.5	74.2	0	17.8	37.5
O=C(OCC#CCSc1nnc(-c2ccc3ccccc3c2)o1)c1cccs1	-	0	-	-	-	-	-
COCc1nnc(NC(=O)c2ccc(S(=O)(=O)N(C)C3CCCCC3)cc2)o1	0	0	0	18	0	0	0
O=C(OCc1cn(Cc2ccc(Cl)cc2)nn1)N1CCCC1	-	0	-	-	-	-	-
O=S1(=O)c2ccc(Br)cc2OC[C@@H](Cc2ccccc2)N1Cc1cn(Cc2ccc(F)cc2)nn1	-	0	-	-	-	-	-
C=C(C)Cn1c(SCC(=O)N/N=C(\C)c2ccc(Br)cc2)nnc1-c1ccc(Br)cc1	-	0	-	-	-	-	-
CCCCc1c(Cc2ccccc2)ncn1CCc1ccccc1OC	-	0	-	-	-	-	-
Cc1ccc(Nc2nc(NCc3ccco3)c3ccccc3n2)cc1	0	0	0	19.9	0	0	0
O=C1c2ccccc2C(=O)N1OCc1cccc(Cl)c1	0	0	0	0	0	-	-
O=c1c(C=NCCCn2ccnc2)c(-c2ccccc2)[nH]n1-c1nc2ccccc2s1	0	0	0	29	0	0	0
Cc1cc(C)nc(SCC(=O)Nc2ccc(S(=O)(=O)Nc3onc(C)c3C)cc2)n1	0	0	0	0	0	-	-
CCN1CCN(c2ccc(S(=O)(=O)N3CCOCC3)cc2NC(=O)C(C)Oc2cccc(Cl)c2)CC1 (centres undefined)	0	0	0	0	0	-	-
CCOC(=O)N1CCN(C(=O)C[C@H]2C[C@@]3(C(=O)OC)C(=C[C@H](C(C)C)O[C@@H]3C3CC3)N(Cc3ccc4c(c3)OCO4)C2=O)CC1	-	0	-	-	-	-	-
Cc1ccc(CCc2nnc(SCC(=O)Nc3ccccc3Cl)n2-c2ccccc2)o1	0	0	0	0	0	-	-
CC(=O)c1ccc(-n2c(=O)[nH]c(=O)c3c(N)c(C(=O)c4ccc(Cl)cc4)sc32)cc1	0	0	0	39.7	0	28.1	0
CCOC(=O)c1sc(-c2cccc(C(F)(F)F)c2)nc1O	0	0	0	18	0	17	0
Cc1ccc(S(=O)(=O)c2cc3c(=O)n4ccccc4nc3n(Cc3ccco3)c2=N)cc1	0	0	0	21.0	0	0	0
CC(C)[C@H](NC(=O)[C@H](Cc1ccccc1)NC(=O)OC(C)(C)C)C(=O)N1CCC2CCN(S(=O)(=O)c3ccccc3)CC21 (some centres undefined)	-	0	-	-	-	-	-
COCc1nnc(NC(=O)c2ccc(S(=O)(=O)N(C)Cc3ccccc3)cc2)o1	0	0	0	22	0	17	0
CCOC(=O)c1sc(-c2ccc(Cl)cc2)nc1O	0	0	0	25	0	18	0
Cc1ccc(/C=C/C(=O)OCC(=O)c2ccc3c(c2)NC(=O)CO3)o1	0	0	-	-	-	-	-
Cc1cc2cc(CNC(=O)c3ccc(S(=O)(=O)N4CCCC4)cc3)ccc2n1C	0	0	0	0	0	-	-
COc1ccc(CN2C/C(=C/c3ccccc3)N3C(=O)C[C@@H](c4ccc5ccccc5c4)N=C23)c(OC)c1	-	0	-	-	-	-	-
c1ccc(-c2ccc(-n3ccnc3)cc2)cc1	0	0	0	0	0	-	-
Cc1c(NS(=O)(=O)c2ccc3c(c2)c(=O)n(C)c(=O)n3C)c(=O)n(-c2ccccc2)n1C	0	0	0	36.3	0	0	0
NC(N)=N/N=C/c1ccc(OCc2ccc(Cl)cc2)cc1	0	0	0	21	0	0	0
N=c1n(CCN2CCCCC2)c2ccccc2n1CC(=O)c1ccc(Cl)c(Cl)c1	0	0	0	27	0	0	0
